Test results: ChEMBL document CHEMBL1127060 (1993)
Activity calls are given as the source filed them. The calls are words filed in the database; no cut-off is given here.

Columns and labels:
[1] = Agonism at turkey erythrocyte P2Y receptor.; format: functional, Meleagris gallopavo
In short: (§1)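 Turkey erythrocytes labeled 18–24 h at 37 °C with 2-[3H]myo-inositol in inositol-free DMEM; ghosts made by hypotonic lysis (5 mM Na phosphate pH 7.4, 5 mM MgCl2, 1 mM EGTA). PLC assay: ~175 μg protein ghosts, 1 μM GTPγS, Hepes pH 7.0 medium with 424 μM CaCl2, 2 mM EGTA; 5 min, 30 °C; total [3H]inositol phosphates by anion exchange; K0.5 averaged from 3–8 curves.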

Meleagris gallopavo [2] = experiment: Tested for stimulation of production of inositol phosphate in turkey erythrocyte membrane; Not active; format: functional; in short: as §1
Cavia porcellus [3] = species on record: Cavia porcellus; experiment: Tested for contraction of guinea pig isolated urinary bladder detrusor muscle at 37 degree C; Not active; format: functional; settings: Muscle tissue
Cavia porcellus [4] = species on record: Cavia porcellus; experiment: Tested for contraction of guinea pig vas deferens at 37 degree C; Not active; format: functional
Cavia porcellus [5] = species on record: Cavia porcellus; experiment: Tested for relaxation of carbachol-contracted guinea pig taenia coli at 37 degree C; Significantly less potent than ATP; format: functional
Oryctolagus cuniculus [6] = species on record: Oryctolagus cuniculus; experiment: Tested for contraction of rabbit saphenous artery produced by 1 uM alpha,beta-MeATP at 37 degree C; Not active; format: functional
Oryctolagus cuniculus [7] = species on record: Oryctolagus cuniculus; experiment: Tested for relaxation of carbachol-contracted rabbit aorta at 37 degree C; Potency equal to 2MeSATP; format: functional
Oryctolagus cuniculus [8] = species on record: Oryctolagus cuniculus; experiment: Tested for relaxation of carbachol-contracted rabbit mesenteric artery at 37 degree C; Less potent or equal to 2MeSATP; format: functional
Cavia porcellus [9] = species on record: Cavia porcellus; experiment: Tested for contraction of guinea pig vas deferens at 37 degree C; Less potent than or equal to ATP; format: functional
Cavia porcellus [10] = species on record: Cavia porcellus; experiment: Tested for relaxation of carbachol-contracted guinea pig taenia coli at 37 degree C; Potency equal to ATP; format: functional
Oryctolagus cuniculus [11] = species on record: Oryctolagus cuniculus; experiment: Tested for relaxation of carbachol-contracted rabbit aorta at 37 degree C; More potent or equal to 2MeSATP; format: functional
Cavia porcellus [12] = species on record: Cavia porcellus; experiment: Tested for contraction of guinea pig isolated urinary bladder detrusor muscle at 37 degree C; Potency equal to ATP; format: functional; settings: Muscle tissue
Cavia porcellus [13] = species on record: Cavia porcellus; experiment: Tested for contraction of guinea pig isolated urinary bladder detrusor muscle at 37 degree C; More potent than or equal to ATP; format: functional; settings: Muscle tissue
Cavia porcellus [14] = species on record: Cavia porcellus; experiment: Tested for contraction of guinea pig vas deferens at 37 degree C; Potency equal to ATP; format: functional
Cavia porcellus [15] = species on record: Cavia porcellus; experiment: Tested for relaxation of carbachol-contracted guinea pig taenia coli at 37 degree C; Significantly more potent than ATP; format: functional
Oryctolagus cuniculus [16] = species on record: Oryctolagus cuniculus; experiment: Tested for relaxation of carbachol-contracted rabbit mesenteric artery at 37 degree C; Significantly more potent than 2MeSATP; format: functional
Cavia porcellus [17] = species on record: Cavia porcellus; experiment: Tested for contraction of guinea pig isolated urinary bladder detrusor muscle at 37 degree C; Significantly more potent than ATP; format: functional; settings: Muscle tissue
Cavia porcellus [18] = species on record: Cavia porcellus; experiment: Tested for contraction of guinea pig vas deferens at 37 degree C; Significantly more potent than ATP; format: functional
Oryctolagus cuniculus [19] = species on record: Oryctolagus cuniculus; experiment: Tested for relaxation of carbachol-contracted rabbit aorta at 37 degree C; Significantly more potent than 2MeSATP; format: functional
Meleagris gallopavo [20] = experiment: Stimulating production of inositol phosphate in turkey erythrocyte membranes at a concentration of 100 uM; Inactive; format: functional, cell membranes; in short: as §1
Oryctolagus cuniculus [21] = species on record: Oryctolagus cuniculus; experiment: Tested for relaxation of carbachol-contracted rabbit mesenteric artery at 37 degree C; More potent than or equal to 2MeSATP; format: functional
Oryctolagus cuniculus [22] = species on record: Oryctolagus cuniculus; experiment: Tested for relaxation of carbachol-contracted rabbit mesenteric artery at 37 degree C; Potency equal to 2MeSATP; format: functional
Cavia porcellus [23] = species on record: Cavia porcellus; experiment: Tested for contraction of guinea pig isolated urinary bladder detrusor muscle at 37 degree C; 100 times more potent than ATP; format: functional; settings: Muscle tissue
Oryctolagus cuniculus [24] = species on record: Oryctolagus cuniculus; experiment: Tested for contraction of rabbit saphenous artery produced by 1 uM alpha,beta-MeATP at 37 degree C; format: functional
Cavia porcellus [25] = species on record: Cavia porcellus; experiment: Tested for contraction of guinea pig isolated urinary bladder detrusor muscle at 37 degree C; Less potent than or equal to ATP; format: functional; settings: Muscle tissue
Cavia porcellus [26] = species on record: Cavia porcellus; experiment: Tested for contraction of guinea pig vas deferens at 37 degree C; More potent than or equal to ATP; format: functional
Meleagris gallopavo [27] = experiment: Induction of inositol phosphate in turkey erythrocyte membranes at 100 uM; Inactive; format: functional, cell membranes; in short: as §1
Cavia porcellus [28] = species on record: Cavia porcellus; experiment: Tested for contraction of guinea pig isolated urinary bladder detrusor muscle by 1 uM alpha,beta-MeATP at 37 degree C; Not active; format: functional; settings: Muscle tissue
Oryctolagus cuniculus [29] = species on record: Oryctolagus cuniculus; experiment: Tested for relaxation of carbachol-contracted rabbit mesenteric artery at 37 degree C; Not active; format: functional
Oryctolagus cuniculus [30] = species on record: Oryctolagus cuniculus; experiment: Tested for relaxation of carbachol-contracted rabbit mesenteric artery at 37 degree C; Significantly less potent than 2MeSATP; format: functional
Oryctolagus cuniculus [31] = species on record: Oryctolagus cuniculus; experiment: Tested for relaxation of carbachol-contracted rabbit aorta at 37 degree C; More potent than or equal to 2MeSATP; format: functional

Compound	K 0.5 [1] [nM]	Relative activity (Oryctolagus cuniculus [6])	Relative activity (Cavia porcellus [15])	Relative activity (Oryctolagus cuniculus [16])	Relative activity (Oryctolagus cuniculus [19])	also measured
Nc1ccc(CCSc2nc(N)c3ncn([C@@H]4O[C@H](COP(=O)(O)OP(=O)(O)OP(=O)(O)O)[C@@H](O)[C@H]4O)c3n2)cc1	1.53	–	–	–	–	–
Nc1ncnc2c1ncn2[C@@H]1O[C@H](COP(=O)(O)O)[C@@H](O)[C@H]1O [ADENOSINE PHOSPHATE]	–	inactive	–	–	–	K 0.5 (Meleagris gallopavo [2]): inactive; Relative activity (Cavia porcellus [3]): inactive; Relative activity (Cavia porcellus [4]): inactive; Relative activity (Cavia porcellus [5]): Partially active; Relative activity (Oryctolagus cuniculus [7]): 4.8; Relative activity (Oryctolagus cuniculus [8]): 5
Nc1ncnc2c1ncn2[C@@H]1O[C@H](COP(=O)(O)OP(=O)(O)O)[C@@H](O)[C@H]1O [ADENOSINE DIPHOSPHATE]	8000	inactive	–	–	–	Relative activity (Cavia porcellus [9]): Partially active; Relative activity (Cavia porcellus [10]): Active; Relative activity (Oryctolagus cuniculus [11]): 5.2; Relative activity (Oryctolagus cuniculus [8]): 5.2; Relative activity (Cavia porcellus [12]): Active
C=CCCCCSc1nc(N)c2ncn(C3O[C@H](COP(=O)(O)OP(=O)(O)OP(=O)(O)O)[C@@H](O)[C@H]3O)c2n1 (stereo partly specified)	10	inactive	7.9	7	–	Relative activity (Cavia porcellus [13]): Active; Relative activity (Cavia porcellus [14]): Active
Nc1nc(SCCc2ccccc2)nc2c1ncn2C1O[C@H](COP(=O)(O)OP(=O)(O)OP(=O)(O)O)[C@@H](O)[C@H]1O (stereo partly specified)	30	inactive	7.1	6.2	6.5	Relative activity (Cavia porcellus [17]): Active; Relative activity (Cavia porcellus [18]): Active
N#CSCCCCCCCSc1nc(N)c2ncn(C3O[C@H](COP(=O)(O)OP(=O)(O)OP(=O)(O)O)[C@@H](O)[C@H]3O)c2n1 (stereo partly specified)	25.9	–	–	–	–	–
C=CCCCCSc1nc(N)c2ncn(C3O[C@H](CO)[C@@H](O)[C@H]3O)c2n1 (stereo partly specified)	–	–	–	–	–	Activity (Meleagris gallopavo [20]): inactive
Nc1nc(SCCCCCCCS)nc2c1ncn2C1O[C@H](COP(=O)(O)OP(=O)(O)OP(=O)(O)O)[C@@H](O)[C@H]1O (stereo partly specified)	773	–	–	–	–	–
NCCCCCCCSc1nc(N)c2ncn(C3O[C@H](COP(=O)(O)OP(=O)(O)OP(=O)(O)O)[C@@H](O)[C@H]3O)c2n1 (stereo partly specified)	72.8	–	–	–	–	–
Nc1ncnc2c1ncn2[C@@H]1O[C@H](CO)[C@@H](O)[C@H]1O [ADENOSINE]	–	inactive	–	–	–	K 0.5 (Meleagris gallopavo [2]): inactive; Relative activity (Cavia porcellus [3]): inactive; Relative activity (Cavia porcellus [4]): inactive; Relative activity (Cavia porcellus [5]): 3.9; Relative activity (Oryctolagus cuniculus [21]): 5.7; Relative activity (Oryctolagus cuniculus [22]): 6
C=CCCCCSc1nc(N)c2ncn(C3O[C@H](COP(=O)(O)OP(=O)(O)O)[C@@H](O)[C@H]3O)c2n1 (stereo partly specified)	4	–	8.1	–	–	–
N#CCCCCCCSc1nc(N)c2ncn(C3O[C@H](COP(=O)(O)OP(=O)(O)OP(=O)(O)O)[C@@H](O)[C@H]3O)c2n1 (stereo partly specified)	10	–	8.6	6.9	7	Relative activity (Cavia porcellus [23]): Active; Relative activity (Cavia porcellus [18]): Active; Relative activity (Oryctolagus cuniculus [24]): 9.2%
Nc1nc(SCCc2ccc([N+](=O)[O-])cc2)nc2c1ncn2C1O[C@H](COP(=O)(O)OP(=O)(O)OP(=O)(O)O)[C@@H](O)[C@H]1O (stereo partly specified)	12	–	8	7	6.2	Relative activity (Cavia porcellus [25]): Partially active; Relative activity (Cavia porcellus [18]): Active; Relative activity (Oryctolagus cuniculus [24]): 2.6%
CCCCCCSc1nc(N)c2ncn(C3O[C@H](COP(=O)(O)OP(=O)(O)OP(=O)(O)O)[C@@H](O)[C@H]3O)c2n1 (stereo partly specified)	5	inactive	7.5	6.7	6.7	Relative activity (Cavia porcellus [26]): Active; Relative activity (Cavia porcellus [12]): Active
Nc1nc(SCCc2ccc([N+](=O)[O-])cc2)nc2c1ncn2C1O[C@H](CO)[C@@H](O)[C@H]1O (stereo partly specified)	–	–	–	–	–	Activity (Meleagris gallopavo [27]): inactive
C=CCCCCSc1nc(N)c2ncn(C3O[C@H](COP(=O)(O)O)[C@@H](O)[C@H]3O)c2n1 (stereo partly specified)	328	inactive	–	–	7	Relative activity (Cavia porcellus [3]): inactive; Relative activity (Cavia porcellus [4]): inactive; Relative activity (Cavia porcellus [10]): 5; Relative activity (Oryctolagus cuniculus [21]): 6.3
CSc1nc(N)c2ncn([C@@H]3O[C@H](COP(=O)(O)OP(=O)(O)O)[C@@H](O)[C@H]3O)c2n1	6	–	–	Active	Active	–
Nc1nc(Cl)nc2c1ncn2[C@@H]1O[C@H](COP(=O)(O)OP(=O)(O)OP(=O)(O)O)[C@@H](O)[C@H]1O	72	inactive	7.2	–	–	Relative activity (Cavia porcellus [14]): Active; Relative activity (Oryctolagus cuniculus [22]): 6.2; Relative activity (Oryctolagus cuniculus [11]): 5.8; Relative activity (Cavia porcellus [12]): Active
CSc1nc(N)c2ncn([C@@H]3O[C@H](COP(=O)(O)OP(=O)(O)OP(=O)(O)O)[C@@H](O)[C@H]3O)c2n1	8	inactive	8	6.5	6.8	Relative activity (Cavia porcellus [14]): Active; Relative activity (Cavia porcellus [12]): Active
CNc1ncnc2c1ncn2[C@@H]1O[C@H](COP(=O)(O)OP(=O)(O)OP(=O)(O)O)[C@@H](O)[C@H]1O	19000	inactive	–	–	–	Relative activity (Cavia porcellus [4]): inactive; Relative activity (Cavia porcellus [28]): inactive; Relative activity (Cavia porcellus [10]): 5.8; Relative activity (Oryctolagus cuniculus [29]): inactive; Relative activity (Oryctolagus cuniculus [30]): Partially active
Nc1nc(SC2CCCCC2)nc2c1ncn2C1O[C@H](COP(=O)(O)OP(=O)(O)OP(=O)(O)O)[C@@H](O)[C@H]1O (stereo partly specified)	24	inactive	8	–	–	Relative activity (Cavia porcellus [26]): Active; Relative activity (Oryctolagus cuniculus [21]): 5.9; Relative activity (Oryctolagus cuniculus [31]): 6.3; Relative activity (Cavia porcellus [12]): Active
